# Screening results: PubChem, Sanford-Burnham Center for Chemical Genomics
# An excerpt weighted towards active compounds, which were near 0.77% of everything screened.
# mIAP activ: increases mouse intestinal alkaline phosphatase activity; muIAP, CDP-Star luminescence, 30 min; hits give high values; 1 = vehicle-only enzyme signal, 0 = enzyme-free wells; activation factor at 10 µM; 0.24% of 330,000 active; AID 2805;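 active = activation factor of at least 2 at 20 µM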
#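 Assay system: mouse IAP enzyme; Reagent: CDP-Star chemiluminescent phosphatase substrate; Compound: DMSO-dissolved test compounds; Incubation: 30 min, room temperature; Technique: luminescence from enzymatic CDP-Star hydrolysis; Controls: DMSO-only wells and no-enzyme negative control.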
# hIAP inh: human IAP inhibition | purified IAP, CDP-Star luminescence, 30 min | inhibition, % at 10 µM | 0.12% of 330,000 active;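 active = inhibition reaching a set limit with compound at 10 µM in the primary screen, cut at about 35% in these data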;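 also: plate controls were DMSO wells with enzyme for no effect and no-enzyme buffer wells for full effect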
# Target sequence (P09923 whole entry, looked up): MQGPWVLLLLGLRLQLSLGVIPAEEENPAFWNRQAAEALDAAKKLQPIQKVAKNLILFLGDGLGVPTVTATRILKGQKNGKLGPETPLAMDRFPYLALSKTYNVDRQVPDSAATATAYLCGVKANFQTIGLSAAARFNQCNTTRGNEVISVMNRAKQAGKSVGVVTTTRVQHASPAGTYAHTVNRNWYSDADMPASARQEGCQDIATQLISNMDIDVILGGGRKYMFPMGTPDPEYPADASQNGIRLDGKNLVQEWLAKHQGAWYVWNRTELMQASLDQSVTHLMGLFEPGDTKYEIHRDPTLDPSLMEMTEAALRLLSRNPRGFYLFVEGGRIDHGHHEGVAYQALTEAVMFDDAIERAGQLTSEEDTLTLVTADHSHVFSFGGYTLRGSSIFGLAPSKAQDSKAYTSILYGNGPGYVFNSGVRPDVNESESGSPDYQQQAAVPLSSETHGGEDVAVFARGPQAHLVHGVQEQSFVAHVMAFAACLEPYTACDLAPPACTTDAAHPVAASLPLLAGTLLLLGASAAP
# bIAP activator: increases bovine intestinal alkaline phosphatase activity | purified bovine IAP, CDP-star luminescence, 30 min; hits give high values; fold of DMSO-control signal, blank-subtracted | activation factor at 20 µM | 0.17% of 200,000 active;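 active = activation factor of 2 or more at 20 µM, a signal rise over negative controls twice the positive control's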
# hIAP activ: human IAP activation; purified human IAP, CDP-Star luminescence, 30 min; hits give high values; 1 = vehicle-only enzyme, 0 = enzyme-free background; 0.16% of 330,000 active; activation factor at 10 µM; AID 2524;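 active = activation factor of the enzyme at least 2-fold when tested at 20 µM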
# mIAP block: blocks mouse intestinal alkaline phosphatase; purified mouse IAP, CDP-Star luminescence, 30 min; inhibition, % at 10 µM; 0.2% of 330,000 active; AID 2806;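 active = inhibition of at least 40% at 10 µM in the primary screen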;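 also: plate controls were DMSO with enzyme for no effect and no enzyme wells for full effect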
# bIAP inh: blocks bovine intestinal alkaline phosphatase activity | purified bovine IAP, CDP-star luminescence, 30 min | inhibition, % at 20 µM | 190,000 tested, under 10 active | AID 1019;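 active = over 50% inhibition of intestinal alkaline phosphatase at 20 µM in the single-dose screen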
#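 test system = bovine IAP enzyme | medium = DEA buffer 100 mM, pH 9.8, with MgCl2 1.0 mM, ZnCl2 0.02 mM | detection = luminescence | dosing = single compound dose of 20 µM, 2% DMSO final | incubation = 30 min reaction at room temperature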
# * = called active by the depositor; i = inactive; nt = no result shown.
SMILES,mIAP activ,hIAP inh,bIAP activator,hIAP activ,mIAP block,bIAP inh
CC(C)Cn1c(N)c(C(=O)COC(=O)c2nccnc2N)c(=O)n(C)c1=O,0.518,-14.2,nt,1.14,48.2*,nt
O=C(NNC(=O)c1nn(-c2ccc(F)cc2)ccc1=O)c1ccc(Cl)cc1,0.8,12.9,nt,0.871,20.0,nt
CCCc1c(NC(=O)Nc2ccc(F)cc2)cnn1-c1ccccc1,2.3*,5.2,nt,0.948,-130.0,nt
Cc1ccc(SCCNC(=S)Nc2ccc(C)c(C)c2)cc1,2.79*,-10.7,0.9,1.11,-178.7,7.6
C=CCn1c(CNS(=O)(=O)c2ccc(F)cc2)n[nH]c1=S,1.06,9.0,nt,0.91,-6.5,nt
CCN(c1ccccc1)S(=O)(=O)c1ccc(OC)c(NC(=O)c2cc(Cl)ccn2)c1,0.981,-4.9,nt,1.05,1.9,nt
O=C(CSc1nnc(CCc2nc3ccccc3[nH]2)n1-c1ccccc1)NCc1ccccc1,1.06,-44.8,1.1,1.45,-6.4,-11.9
CC(C)c1ccc(C(C)NC(=S)NC2CCCCC2)cc1 (centres undefined),2.16*,-46.5,nt,1.47,-115.9,nt
COc1ccc(C2=NOC(Cn3nc(-c4ccccc4)cc3C(=O)NCc3ccccc3OC)C2)cc1 (centres undefined),2.07*,0.1,nt,0.999,-106.7,nt
O=C(Cc1cccc2ccccc12)N/N=C/c1ccc(OC(=O)/C=C/c2ccco2)cc1,0.366,6.2,0.9,0.938,63.4*,6.9
CC(C)(C)c1ccc(OC(=O)c2cccnc2)cc1,1.04,-4.6,0.9,1.05,-4.2,6.4
CC1(C)CC(=O)N(c2ccc(Cl)cc2Cl)C(=O)C1,0.987,-11.9,nt,1.12,1.3,nt
COc1ccccc1-c1cc(C(=O)N2CCN(S(=O)(=O)c3ccc(C)cc3)CC2)[nH]n1,2.28*,-19.7,nt,1.2,-127.9,nt
Cc1oc(-c2cc(Cl)cc(Cl)c2)cc1C(=O)NCCc1ccccc1,3.63*,-10.9,0.9,1.11,-262.9,5.6
COc1ccc(C2=NOC(Cn3nc(-c4ccccc4)cc3C(=O)NCc3cccs3)C2)cc1 (centres undefined),2.87*,10.5,nt,0.895,-187.2,nt
COc1ccc(-n2cc(CNCCc3ncc(C)[nH]3)c(-c3ccccc3Cl)n2)cc1,1.08,-33.1,2.4*,1.33,-7.9,-141.2
CC(C)c1ccc(NC(=O)C(c2ccccc2)N2CC(=O)Nc3ccccc32)cc1 (centres undefined),2.08*,2.9,1.1,0.971,-108.4,-5.1
CC(=O)Nc1ccc(NC(=O)C(C)OC(=O)CSCc2cccc(Cl)c2)cc1 (centres undefined),0.959,18.6,nt,0.814,4.1,nt
O=C(Cc1cccs1)NCCSc1c(-c2ccc(Cl)cc2)[nH]c2ccccc12,2.54*,9.7,1.1,0.903,-153.5,-5.4
CCOc1ccc(CCNC(=O)CCNS(=O)(=O)c2ccc3c(c2)CCN3C(C)=O)cc1OCC,0.978,8.0,nt,0.92,2.2,nt
COc1cccc(-c2nc(CS(=O)(=O)CC(=O)Nc3ccccc3C)c(C)o2)c1,1.03,-31.9,nt,1.32,-3.4,nt
COc1ccc(S(=O)(=O)N2CCC(C(=O)Nc3ccccc3N3CCCCC3)CC2)cc1OC,1.09,-3.7,nt,1.04,-9.0,nt
Cc1cc(-c2nn(-c3ccccc3F)cc2CN2CCC(C(N)=O)CC2)c(C)s1,1.11,-0.9,1.1,1.01,-11.3,-5.5
O=C(CCNS(=O)(=O)c1ccc2[nH]c(=O)oc2c1)NCc1ccccc1,0.905,10.7,nt,0.893,9.5,nt
CCOc1ccc(N(C(=O)c2snc(C(N)=O)c2N)C(C(=O)NC2CCCC2)c2ccncc2)cc1 (centres undefined),0.948,9.7,nt,0.903,5.2,nt
CCOc1ccc(S(=O)(=O)Nc2ncn[nH]2)cc1,0.996,11.3,nt,0.887,0.4,nt
FC(F)(F)c1cccc(NC(=S)NCc2ccccc2)c1,2.2*,-22.6,0.6,1.23,-120.4,36.9
